Activity calls are given as the source filed them. The rule behind the calls is not given here.
How the values were obtained:
[1] = Cytotoxicity against African green monkey Vero cells infected with RSV assessed as decrease in cell viability after 48 hrs by WST1 assay; format: cell-based; conditions: chlorocebus sabaeus
Summary of the method: (§1)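 Cells at 1×10^4/well, cultured overnight at 37 °C, were incubated 48 h with serially diluted compound. Viability was read by WST-1 absorbance (OD450/OD630).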

Hepatitis C virus [2] = assay: Antiviral activity against GFP-fused HCV JFH-1 harboring K78E/E2-G451R/NS3-M260K/NS5A-T462I mutant infected in human Huh7.5.1 cells assessed as reduction in viral infection at 10 uM preincubated for 2 hrs followed by viral infection and measured after 48 hrs by epifluorescence microscopic analysis relative to control; format: functional, Hepacivirus hominis; parameters: scale not given: the % may be the effect or the level left
Summary of the method: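 Primary screen at 10 μM. Huh7.5.1 cells were pretreated 2 h, then infected with GFP-HCV (MOI 1). GFP intensity was checked by fluorescence microscopy at 48 h. Hits needed over 50% fluorescence decay before dose-response retesting.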

Hepatitis C virus [3] = assay: Antiviral activity against EGFP-fused HCV JFH-1 harboring K78E/E2-G451R/NS3-M260K/NS5A-T462I mutation infected in human Huh7.5.1 cells assessed as combination index after 2 days in presence of ribavirin by qRT-PCR analysis; format: functional, Hepacivirus hominis
Summary of the method: (§2)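 In HCVcc-infected Huh7.5.1 cells (1×10^4/well, overnight, 37 °C), compound was given at various concentrations alone or with the named approved antiviral. After 2 days HCV RNA was quantified by qRT-PCR to derive the combination index.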

[4] = Inhibition of C-terminal 6-His tagged recombinant human DHODH N-terminal domain delta29 mutant expressed in Escherichia coli BL21(DE3) using dihydroorotate as substrate measured every 30 secs for 6 mins by DCIP dye based assay
Summary of the method: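 Enzyme purified by HisTrap then size exclusion. Reaction started with 500 μM dihydroorotate. DCIP decrease read at 600 nm. Inhibition = (1 − Vi/V0) × 100. IC50 from 8–9 concentrations in triplicate by sigmoidal fit.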

[5] = test system: Human immunodeficiency virus; assay: Antiviral activity against HIV pseudotyped virions infected in human HEK293T cells cotransfected with envelope deficient pNL4-3.luc.R-E- plasmid and VSVG plasmid assessed as inhibition of HIV replication preincubated for 15 mins followed by viral infection and measured at 48 hrs post-infection by luciferase based luminescence method; format: functional, organism-based; conditions: Human immunodeficiency virus 1, HEK-293T
Summary of the method: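 VSV-G-pseudotyped HIV (pNL4-3.luc.R-E-) was made in HEK293T by calcium phosphate transfection, collected at 48 h and diluted to 0.2 ng p24/ml. HEK293T cells in 24-well plates got compound 15 min before 0.5 mL pseudovirus. Cells were lysed 48 h post-infection for luciferase.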

[6] = Selectivity index, ratio of CC50 for MDCK cells to EC50 for Gaussia tagged A/PR/08/34(H1N1) virus infected in MDCK cells; format: toxicity, cell-based; conditions: dog, read-out: Ratio CC50/EC50
Summary of the method: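 MDCK cells seeded at 1×10^5/well overnight, infected with A/PR/08/34(H1N1)-Gaussia luciferase at MOI 0.1, then given 0.05–20 µM compound immediately. Virus read by luminescence or qRT-PCR at 24 hpi; EC50 at 50% signal reduction. CC50 by WST-1 (OD450/OD630) after 48 h of serially diluted compound.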

[7] = Cytotoxicity against human Huh7.5.1 cells assessed as decrease in cell viability after 48 hrs by WST1 assay; format: cell-based
Summary of the method: (§3)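 Cells seeded at 1 × 10^4 per well and cultured overnight at 37 °C, then incubated 48 h with serially diluted compounds. Viability read with WST-1 reagent as absorbance at OD450/OD630.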

Huh7.5.1 = assay: Cytotoxicity against human Huh7.5.1 cells infected with DENV assessed as decrease in cell viability after 48 hrs by WST1 assay; format: cell-based; conditions: Huh-7.5.1, 48 h; summary of the method: as §1
Dengue virus = assay: Antiviral activity against DENV infected in human Huh7.5.1 cells assessed as inhibition of viral replication measured after 3 days by qRT-PCR analysis; format: functional, organism-based; conditions: Huh-7.5.1, 72 h
Summary of the method: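 Huh7.5.1 cells were infected with DENV II or ZIKV at MOI 0.1 and treated with compound. Viral RNA was quantified by qRT-PCR after 3 days. EC50 is 50% reduction of RNA level.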

Hepatitis C virus [8] = assay: Antiviral activity against EGFP-fused HCV JFH-1 harboring K78E/E2-G451R/NS3-M260K/NS5A-T462I mutation infected in human Huh7.5.1 cells assessed as combination index after 2 days in presence of telaprevir by qRT-PCR analysis; format: functional, Hepacivirus hominis; summary of the method: as §2
Enterovirus A71 = assay: Antiviral activity against EV71 infected in human RD cells measured at 24 hrs post-infection by luciferase reporter gene assay; format: functional, organism-based; conditions: Enterovirus A
Summary of the method: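 RD cells at 1×10^4/well, cultured overnight, were infected with EV71(FY)-Luc at MOI 1 and treated with compound immediately afterwards. Luminescence read-out; EC50 is 50% signal reduction.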

Hepatitis C virus [9] = assay: Antiviral activity against HCV infected in human Huh7.5.1 cells assessed as decrease in viral infection in presence of uridine; format: functional, organism-based, Hepacivirus hominis; conditions: Huh-7.5.1
Summary of the method: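 HCV antiviral EC50 in Huh7.5.1 cells was measured with 0.5 mM uridine supplemented, and compared with the EC50 obtained without uridine.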

[10] = Selectivity index, ratio of CC50 for human Huh7.5.1 cells to EC50 for EGFP-fused HCV JFH-1 harboring K78E/E2-G451R/NS3-M260K/NS5A-T462I mutant infected in human Huh7.5.1 cells; format: toxicity, cell-based; conditions: read-out: Ratio CC50/EC50
[11] = Cytotoxicity against human RD cells infected with EV71 assessed as decrease in cell viability after 48 hrs by WST1 assay; format: cell-based; summary of the method: as §3
Homo sapiens = organism: Homo sapiens; assay: Potency index, ratio of teriflunomide IC50 to test compound IC50 for C-terminal 6-His tagged recombinant human DHODH N-terminal domain delta29 mutant expressed in Escherichia coli BL21(DE3)
Summary of the method: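 DCIP assay: His6-Δ29 human DHODH at 10 nM final in 50 mM HEPES pH 7.7, 150 mM KCl, 0.1% Triton X-100, with 100 μM UQ0 and 120 μM DCIP, preincubated 5 min at RT. Reaction started with 500 μM dihydroorotate; A600 read every 30 s for 6 min.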

[12] = Cytotoxicity against African green monkey Vero cells infected with CHIKV assessed as decrease in cell viability after 48 hrs by WST1 assay; format: cell-based; conditions: chlorocebus sabaeus; summary of the method: as §1
Hepatitis C virus [13] = assay: Antiviral activity against EGFP-fused HCV JFH-1 harboring K78E/E2-G451R/NS3-M260K/NS5A-T462I mutation infected in human Huh7.5.1 cells assessed as reduction in viral RNA level after 2 days in presence of telaprevir by qRT-PCR analysis; format: functional, organism-based; conditions: Hepacivirus hominis
Summary of the method: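 Huh7.5.1 cells at 1×10^4/well, grown overnight at 37 °C. HCVcc was mixed with serially diluted compound (top 30 or 6 μM), given alone or with the named drug, and added to the cells. Viral RNA was read by qRT-PCR after 2 days. EC50 is the concentration giving 50% RNA reduction.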

[14] = molecular target: Inosine-5'-monophosphate dehydrogenase 2 (Homo sapiens) (UniProt P12268); assay: Binding affinity to IMPDH2 (unknown origin)
Chain of Inosine-5'-monophosphate dehydrogenase 2 (Homo sapiens) (P12268 2-514 limits assumed): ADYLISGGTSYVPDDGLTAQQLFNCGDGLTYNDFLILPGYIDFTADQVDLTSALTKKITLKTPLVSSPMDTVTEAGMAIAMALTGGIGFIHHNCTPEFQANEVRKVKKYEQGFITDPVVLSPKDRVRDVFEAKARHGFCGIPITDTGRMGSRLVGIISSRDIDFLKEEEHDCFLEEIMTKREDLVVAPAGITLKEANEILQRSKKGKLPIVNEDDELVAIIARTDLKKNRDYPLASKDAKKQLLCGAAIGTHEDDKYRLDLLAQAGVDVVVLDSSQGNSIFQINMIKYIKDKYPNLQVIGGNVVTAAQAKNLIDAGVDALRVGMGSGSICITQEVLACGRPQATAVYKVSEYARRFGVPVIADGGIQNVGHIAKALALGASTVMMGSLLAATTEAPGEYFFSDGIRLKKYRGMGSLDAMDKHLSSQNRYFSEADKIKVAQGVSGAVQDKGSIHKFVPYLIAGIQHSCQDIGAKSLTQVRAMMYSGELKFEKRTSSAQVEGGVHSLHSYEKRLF

CCN(CC)c1ccc(Oc2ccc(-c3[nH]c4cccc(F)c4c(=O)c3C)cc2F)cc1
CC50 at 48 h [1]: > 2500 nM
Activity (Hepatitis C virus [2]): >50%
CI (Hepatitis C virus [3]): >50
IC50 [4]: 60 nM
EC50 [5]: 13 nM
selectivity ratio [6]: > 10
CC50 at 48 h [7]: > 2500 nM
EC50 (Huh7.5.1): > 2500 nM
EC50 (Dengue virus): 7 nM
CI (Hepatitis C virus [8]): >=10 - 50
EC50 (Enterovirus A71): 4 nM
EC50 (Hepatitis C virus [9]): 2800 nM
selectivity ratio [10]: > 416
CC50 at 48 h [11]: > 2500 nM
Ratio IC50 (Homo sapiens): 4
CC50 at 48 h [12]: > 2500 nM
Activity (Hepatitis C virus [13]): Dose-dependent effect
Activity [14]: inactive

Source: ChEMBL document CHEMBL4334439, “Discovery, Optimization, and Target Identification of Novel Potent Broad-Spectrum Antiviral Inhibitors” (J Med Chem, 2019)
